Screening results as filed in PubChem BioAssay.
This is a sample that favours compounds with a hit; in the whole collection about 6.1% have one here.
DAT uptake mod: human DAT dopamine uptake with cocaine, either direction; 110,000 tested, 1.3% active; B-score at 10 µM; Q01959; LLC-PK1 hDAT cells, [14C]-dopamine uptake with cocaine IC80; actives deviate in either direction; AID 449768;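 active = Z score or B-score, a plate-position-corrected score, falls beyond the plate's 99.7% confidence bounds, in either direction; inactive = both scores lie inside the 99.7% bounds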;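 also: scored against the spread of the other compound wells on the same plate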
RAM inhibit: blocks the yeast RAM network. S. cerevisiae dse1pr::URA3 reporter, 5-FOA growth OD615, 2 d; analog-sensitive cbk1-as2 kinase mutant strain. inhibition, % at 50 µM. 190,000 tested, 1.8% active. AID 868;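 active = inhibition above a set limit, 3 SD over mean compound inhibition, cut at about 8.4% in these data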;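 also: 0% = DMSO-only wells with no growth and 100% = 10 µM 1-NA-PP1 full growth; inhibition rescues growth on 5-FOA so higher OD means more RAM inhibition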
BB579 growth dn: yeast BB579 growth reduction in restrictive medium; 140,000 tested, 0.51% active; AID 804; inhibition, % at 10 µM; S. cerevisiae BB579 growth, OD615, 48 h;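 active = inhibition above a set limit, 3 SD over the mean compound inhibition, cut at about 44% in these data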
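Test system: DeaD yeast strain BB579 / Buffer or medium: restrictive glucose-based CSMM-D medium / Doses: single 10 µM dose / Schedule: 4 h cell preincubation, 48 h compound exposure, 30 °C humidified / Technique: culture absorbance at 615 nm / Controls: amphotericin B positive control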
WT yeast gro inh: growth inhibition of WT yeast, mitochondrial fusion screen | inhibition, % at 10 µM | 190,000 tested, 2.1% active | AID 1362 | mitochondrial fusion phenotypic screen, WT strain; in the data active = inhibition above about 58%; tested in S. cerevisiae
Measles CPE: protection of cells from measles virus; Measles virus-infected cells, CPE protection, absorbance; protection (pct of control), % at 4 µM; 140,000 tested, 1.5% active; AID 841; in the data active = protection mostly above about 24%, no sharp cut-off; inactive = mostly below about 26%
Yeast life ext: yeast lifespan extension. inhibition of the nicotinamide effect, % at 10 µM. 130,000 tested, 0.68% active. S. cerevisiae growth with nicotinamide, OD615; deaD strain in restrictive glucose medium. AID 775;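 active = inhibition above a set limit, placed 3 SD over the median of all compounds, cut at about 26% in these data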;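 also: 0% = nicotinamide-treated wells and 100% = cells grown without nicotinamide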
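Assay system: engineered S. cerevisiae DeaD replicative-lifespan strain, galactose-grown log-phase cells; Buffer or medium: CSMM-D glucose medium, restrictive; Probe or stimulus: nicotinamide 1.5 mM; Compound: single dose 10 µM compound, 0.25% DMSO; Schedule: 4 h preincubation then 48 h treatment at 30 °C; Technique: OD615 measurement.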
* marks the source's active call; other numbers are inactive results; x = not tested or not shown.

SMILES	DAT uptake mod	RAM inhibit	BB579 growth dn	WT yeast gro inh	Measles CPE	Yeast life ext
CC(C)CCn1c(=O)c(C(=O)N/N=C/c2cccc(F)c2)c(O)c2ccccc21	x	0	13	17	3	38*
COC(=O)C1=C(O)C(C(=O)OC)C(c2ccc(C)cc2)C(C#N)(C#N)C1c1ccc(C)cc1 (stereo not given)	-0.75	8.5*	-35	67*	6	x
Cn1c(N)c(C(=O)CSc2nc(N)cc(N)n2)c(=O)n(C)c1=O	x	2	x	2	x	x
Cc1ccc(C)c(N=Nc2nc3ccccc3n2C)c1	-1.4	-1	16	82*	9	-10
Clc1cccc(COn2c(-c3ccc(Cl)cc3Cl)nc3ncccc32)c1	-0.2	-1	-18	67*	11	7
CCN(CC)CC(=O)Nc1ccc(C)cc1Br	1.3	1	-17	38	11	-22
Cc1cc(/C=N\NC(=O)CC(=O)NC2CCCCC2)c(C)n1-c1ccc(Cl)c(Cl)c1	-3.7*	0	-17	15	17	-5
S=C(Nc1ccc(Cl)cc1)c1nc2ccccc2s1	0.72	8.4*	-67	13	7	7
Cc1noc(NS(=O)(=O)c2ccc(N/C=C/C(=O)c3ccc(F)cc3)cc2)c1C	x	11*	x	-1	x	x
CCCCNC(=O)C1C2C=CC(C2)C1C(=O)O (stereo not given)	x	1	-39	-8	38*	0
COC(C[C@@H](O)C[C@@H](O)COCc1ccccc1)OC	0.45	x	x	x	x	x
CC1=CN2C(=N)/C(=C/c3ccc(Sc4ccc(Cl)cc4)o3)C(=O)N=C2S1	x	4	-32	24	14	0
O=[N+]([O-])c1cc(/C=N/O)ccc1Oc1ccccc1Cl	x	-2	x	35	x	x
CC(C)N=C(NS(=O)(=O)c1ccc(Br)cc1)c1ccc(Cl)cc1	x	4	x	-4	x	x
CCc1nc2ccccc2c(C(=O)OCC(=O)NCCCN2CCCC2=O)c1C	-0.68	3	-43	17	2	-5
Nc1ccccc1Nc1ccccc1	2.5*	0	-7	18	24	-32
COc1ccc(COCC(O)CN2CCc3ccccc3C2)cc1OC (stereo not given)	x	1	x	-7	x	x
Cc1c(N=Cc2ccco2)c(=O)n(-c2ccccc2)n1C	0.31	1	-17	8	8	-16
CCN(CC)c1ccc(Nc2nc(N3CCOCC3)c3ccccc3n2)cc1	-0.021	3	-33	12	6	-16
CCCCSc1nnc(-c2ccc(C)cc2)c2ccccc12	x	2	-65	78*	14	3
CC1CC(C)CN(CCOc2cccc(Cl)c2Cl)C1 (stereo not given)	x	0	-12	44	7	-1
S=C(Nc1cccc(Cl)c1Cl)N1CCC2(CC1)OCCO2	x	3	x	0	x	x
O=c1cc(-c2ccc(C3CCCCC3)cc2)[nH][nH]1	x	3	x	69*	x	x
Cc1ccc(SCCNC(=S)Nc2ccccc2)cc1	0.026	1	-40	74*	6	-14
COc1ccc(CNC(=O)c2csc(Cc3ccc(Cl)cc3)n2)cc1	x	1	-71	32	6	-2
CC(C)(C)OC(=O)C(C)(C)O/N=C(\C(=O)O)c1csc(N)n1	x	1	x	-1	x	x
CCOc1ccc(C(C)NC(=S)NC2CCCCC2)cc1 (stereo not given)	x	0	x	73*	x	x
CCOC(=O)C1CCN(C(=O)c2sc3nc(-c4ccc(F)cc4)cn3c2C)CC1	x	0	-13	-5	11	-13
CCC(=O)Nc1ccc2c(c1)C(=O)c1ccccc1C2=O	1.4	3	28	39	4	-12
